In paper PMC6489120 (Journal of medicinal chemistry, 2018):
Converted amounts (≈) assume the structure as drawn.

Columns and labels:
[1] = test system: other 371 kinases; experiment: kinase panel by Reaction Biology; assay type: biochemical; conditions: at 3 µM
[2] = full pharmacokinetics in mice; assay type: in vivo; conditions: Balb/c, mouse, plasma, po, 25 mg/kg
How it was run: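 Balb/c mice dosed orally at 25 mg/kg (iv arm 5.0 mg/kg), test compound in 20% (v/v) PCP and 70% (v/v) PBS. Blood taken 0, 5, 15, 30 min and 1, 2, 4, 6, 8, 24 h post-dose and centrifuged; plasma held at −80 °C. Plasma levels by LC−MS/MS (C18, formic acid/CH3CN gradient, positive-ion MRM); parameters by noncompartmental analysis.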

[3] = target: CECR2 (Homo sapiens, UniProt Q9BXF3); experiment: DiscoverX BROMOscan; assay type: binding; conditions: BROMOscan Kd
[4] = test system: 23 other non-BET family bromodomain containing proteins; experiment: DiscoverX BROMOscan, other non-BET bromodomains summary; assay type: binding; conditions: at concentrations of 3–4 µM
[5] = target: CREBBP (Homo sapiens, UniProt Q92793); experiment: DiscoverX BROMOscan; assay type: binding; conditions: BROMOscan Kd
[6] = animal weight and signs of toxicity in efficacy studies; assay type: in vivo; conditions: all the three dose-schedules tested
[7] = aqueous solubility; assay type: physicochemical; conditions: aqueous solution
[8] = target: T1, EP300 (Homo sapiens, UniProt Q09472); experiment: DiscoverX BROMOscan; assay type: binding; conditions: BROMOscan Kd
T1 sequence (Q09472 1040-1161 limits assumed): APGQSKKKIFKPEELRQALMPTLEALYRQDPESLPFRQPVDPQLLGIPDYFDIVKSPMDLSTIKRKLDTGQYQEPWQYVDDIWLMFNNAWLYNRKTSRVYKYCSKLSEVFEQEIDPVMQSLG

[9] = target: BRD4 BD1 (Homo sapiens, UniProt O60885); experiment: fluorescence polarization binding assay, BRD4 BD1; conditions: relative to compound 24
How it was run: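 Binding measured by fluorescence polarization against recombinant human BRD4 BD1 (residues 44−168), using the group's previously established FP assay.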

CREBBP, sequence (Q92793 1081-1197 limits assumed): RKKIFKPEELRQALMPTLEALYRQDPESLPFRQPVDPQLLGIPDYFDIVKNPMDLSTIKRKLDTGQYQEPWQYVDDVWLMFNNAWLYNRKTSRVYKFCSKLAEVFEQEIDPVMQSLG
CECR2, sequence (Q9BXF3 424-538 limits assumed): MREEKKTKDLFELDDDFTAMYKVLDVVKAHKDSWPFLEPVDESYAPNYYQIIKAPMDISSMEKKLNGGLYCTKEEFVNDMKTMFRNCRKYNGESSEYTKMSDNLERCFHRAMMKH

| times less potent than 24 in binding to BRD4 BD1 [9] | Compound | inhibition against other 371 kinases [1] | Cmax [2] | selectivity for BET bromodomains over CRCR2 [3] | binding affinity to 23 other non-BET bromodomain containing proteins [4] | selectivity for BET bromodomains over CREBBP [5] | other signs of toxicity [6] | weight loss [6] | solubility ([7]; pH 3, aqueous buffer) | solubility ([7]; pH 11, aqueous buffer) | selectivity for BET bromodomains over EP300 [8] |
| --- | --- | --- | --- | --- | --- | --- | --- | --- | --- | --- | --- |
| – | COc1cc2c(cc1-c1c(C)noc1C)[nH]c1nc(C)nc(Nc3cc(C4CC4)nn3C)c12 [Compound 28, N-(3-Cyclopropyl-1-methyl-1H-pyrazol-5-yl)-7-(3,5-dimethylisoxazol-4-yl)-6-methoxy-2-methyl-9H-pyrimido[4,5-b]indol-4-amine] | no appreciable inhibition | 6.4 µM | > 50 fold | no appreciable binding affinity | > 20 fold | does not cause other signs of toxicity | no more than 5% | 19.5 ± 5.5 µM (≈ 8.65 µg/mL) | 14 ± 0.5 µM (≈ 6.21 µg/mL) | > 50 fold |
| > 5 times | COc1cc2c(cc1-c1c(C)noc1C)[nH]c1nc(C)nc(Nc3c(C)c(C4CC4)nn3C)c12 [Compound 37, N-(3-Cyclopropyl-1,4-dimethyl-1H-pyrazol-5-yl)-7-(3,5-dimethylisoxazol-4-yl)-6-methoxy-2-methyl-9H-pyrimido[4,5-b]indol-4-amine] | – | – | – | – | – | – | – | – | – | – |
